Data on 72 molecules can be found in ChEMBL document CHEMBL4513216, “Probing the Open Global Health Chemical Diversity Library for Multistage-Active Starting Points for Next-Generation Antimalarials” (ACS Infect Dis, 2020).

A short description of the data set: Toxicity liver stage against HepG2, at 10uM. The class given is cell-based. Details: test concentration 10 uM, cell line HepG2-A16-CD81EGFP. Conditions: human, HepG2-A16-CD81EGFP cells; read-out: INHIBITION
Put shortly:
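Uninfected HepG2-A16-CD81EGFP cells, 3 × 10^3 per well, 1536-well, plated on prespotted compound at 10 μM final, parasite-free screening media added to match infected plates; puromycin 10 μM positive, DMSO 0.5% negative; run in parallel with 48 h PbLuc assay at 37 °C, 5% CO2; viability by CellTiter-Glo luminescence, normalized to controls.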

On to `Cc1ccc(CN2CCC3(CCN(Cc4ccncc4)CC3)CC2)cc1`, for which the cytotoxicity at 10 µM was 8.4%.

As for `Cn1c(CN2CCCC(Cn3cncn3)C2)nc2ccccc21` (configuration not stated), the cytotoxicity at 10 µM was -6.78%.

`CN(CCNC(=O)Nc1nccs1)Cc1ccc(F)cc1`: the cytotoxicity at 10 µM is -1.32%.

`CN1CCCC1c1cccc(Cc2ccc(F)cc2)n1` (configuration not stated): the cytotoxicity at 10 µM amounted to 4.3%.

With `Cc1noc(C)c1S(=O)(=O)N(C)Cc1nn(C)c(Cl)c1Cl`, the cytotoxicity at 10 µM was -6.01%.

On to `CCC(CC)n1nc(C)cc1NC(=O)CC1CCOCC1`, for which the cytotoxicity at 10 µM was -2.17%.

Consider `Cc1cc(C)n(CC2CN(Cc3ccccn3)CCO2)n1` (configuration not stated), for which the cytotoxicity at 10 µM is -3.89%.

Regarding `Cc1cccc(C2CCCN(S(=O)(=O)c3cccnc3)C2)n1` (configuration not stated), the cytotoxicity at 10 µM stood at 4.05%.

Turning to `CCNC(=O)N1CCc2ccc(NC(=O)NCC3CC3)cc21`, the cytotoxicity at 10 µM was 3.53%.

As for `COCc1ncc(CN2CCC(Oc3ccccc3OC)CC2)cn1`, the cytotoxicity at 10 µM was -1.77%.

For the molecule `OCC1CCCN1c1cc(NCc2ccc(Cl)s2)ncn1` (configuration not stated), the cytotoxicity at 10 µM is -2.96%.

For the molecule `CC(C)(C)C(=O)NCCC(=O)NS(=O)(=O)c1cccc(C#N)c1`, the cytotoxicity at 10 µM came out at 1.01%.

Turning to `Cc1noc(C)c1NC(=O)NC1CCN(C(=O)OC(C)(C)C)CC1`, the cytotoxicity at 10 µM came to 4.77%.

`Cc1nnc2n1CCN(Cc1csc(CC(=O)N(C)C)n1)C2`: the cytotoxicity at 10 µM is -7.08%.

On to `COc1ncccc1C(=O)N1CCc2c(ncnc2N2CCOCC2)C1`, for which the cytotoxicity at 10 µM is -3.5%.

Consider `CCc1noc(CN(C)CCC(=O)Nc2ccc(C#N)c(Cl)c2)n1`, for which the cytotoxicity at 10 µM stood at 22.5%.

With `CN1C[C@@H]2CN(Cc3ccsc3)CCC[C@]2(C(=O)O)C1`, the cytotoxicity at 10 µM is -141%.

Take `COCC[C@]1(O)CCN(S(=O)(=O)c2ccc(C)cc2OC)C[C@H]1C`: the cytotoxicity at 10 µM worked out at 11.4%.

On to `CC(C)n1cc2cc(NC(=O)CCS(C)(=O)=O)ccc2n1`, for which the cytotoxicity at 10 µM was -141%.

With `COCCC(=O)N1C[C@@H](c2ccccc2F)[C@@]2(CCCC(=O)N2)C1`, the cytotoxicity at 10 µM worked out at 0.55%.

Take `CC(C)(C)C(=O)N1CCN(CCOc2cccc(C#N)c2)CC1`: the cytotoxicity at 10 µM amounted to 3.53%.

In the case of `Cc1cc(NCCc2nc(C)cs2)nc(-c2cccnc2)n1`, the cytotoxicity at 10 µM is 1.02%.

In the case of `O=C(Cn1cccn1)N1CCC(Oc2ccc(C(F)(F)F)cn2)CC1`, the cytotoxicity at 10 µM stood at 8.77%.

In the case of `Cc1nc(N2CCC(C(O)c3nccn3C)CC2)c2cccnc2n1` (configuration not stated), the cytotoxicity at 10 µM was found to be 1.46%.

As to `Cc1ccc(C(=O)N(C)CCOc2ccccc2F)c(=O)[nH]1`, the cytotoxicity at 10 µM is -136%.

For the molecule `CS(=O)(=O)c1cn[nH]c1C1CCCN(C(=O)CN2CCOCC2)C1` (configuration not stated), the cytotoxicity at 10 µM is -22.8%.

Consider `c1ccc(-c2n[nH]c(CCNc3nnc(C4CCC4)o3)n2)cc1`, for which the cytotoxicity at 10 µM came to 0.677%.

For the molecule `CCOCCNC(=O)c1cc(COc2cncc(Cl)c2)on1`, the cytotoxicity at 10 µM is 7.62%.

In the case of `Cc1ccc(C(=O)N2CCN(Cc3ccccc3)CC2)n1C`, the cytotoxicity at 10 µM was -1.28%.

For the molecule `O=C(NCc1cn2c(n1)CN(Cc1ccncc1)CC2)C1CCC1`, the cytotoxicity at 10 µM was found to be 6.76%.

On to `Cc1cc(O)nc(C2CCCNC2)n1` (configuration not stated), for which the cytotoxicity at 10 µM is -9.14%.

In the case of `O=S(=O)(N1CCOCC1)N1CCC(Oc2cnccn2)CC1`, the cytotoxicity at 10 µM is -23.3%.

With `CSCc1noc(CN2CCCCC2CCc2ccc(O)cc2)n1` (configuration not stated), the cytotoxicity at 10 µM is -1.58%.

For `O=C(NC1(c2cccc(F)c2)CCOCC1)c1ccccn1`, the cytotoxicity at 10 µM was -12.3%.

As to `COc1ncccc1NC(=O)N1CCC(c2ccc(O)cc2)CC1`, the cytotoxicity at 10 µM is 4.87%.

Consider `COc1ccc(C(C)N2CCC(C(=O)NC3CC3)CC2)cc1Cl` (configuration not stated), for which the cytotoxicity at 10 µM was -50.6%.

Consider `COc1cc(CN2CC[C@H](NC(C)=O)[C@@H](O)CC2)ccc1F`, for which the cytotoxicity at 10 µM is -9.19%.

`Cc1ccc(NCCCNC(=O)NCc2c(C)cc(C)[nH]c2=O)nc1`: the cytotoxicity at 10 µM is -45.2%.

For the molecule `Cc1ccccc1C1CCCN(C(=O)c2c[nH]c(=O)c(Cl)c2)C1` (configuration not stated), the cytotoxicity at 10 µM is -59.8%.

On to `COC[C@@]12CCO[C@@H]1CCN(Cc1sccc1C)C2`, for which the cytotoxicity at 10 µM was -109%.

For the molecule `Cc1cc(C2CCCN(C(=O)c3ccc(C)[nH]c3=O)C2)n[nH]1` (configuration not stated), the cytotoxicity at 10 µM is -5.65%.

As to `COc1ccccc1CN(Cc1cccnc1)Cc1c[nH]c(C)n1`, the cytotoxicity at 10 µM came to 6.43%.

With `CCS(=O)(=O)N1CCC2(CC(=O)N(c3ccc4c(c3)OCO4)C2)C1` (configuration not stated), the cytotoxicity at 10 µM worked out at 9.17%.

For `Cc1cc(N2CCOCC2)nc(N(C)CCO)c1C#N`, the cytotoxicity at 10 µM is 2.17%.

Consider `CC(C)C(C(=O)NCc1ccccc1-n1cccn1)N(C)C` (configuration not stated), for which the cytotoxicity at 10 µM is -3.17%.

For the molecule `CC(C)(C)c1nnc(CN2CCCC(c3cc(C(N)=O)[nH]n3)C2)o1` (configuration not stated), the cytotoxicity at 10 µM was -7.89%.

As to `Cc1ccc2c(c1)N(C(=O)C1CCCOC1)CCC2` (configuration not stated), the cytotoxicity at 10 µM was determined as 5%.

Regarding `CN1CCOC(C(=O)N2CCC3(CCCCC3)C2)C1` (configuration not stated), the cytotoxicity at 10 µM was determined as 5.41%.

With `CCCN1CCCC2(CCN(Cc3cncn3C3CCCCC3)C2)C1=O` (configuration not stated), the cytotoxicity at 10 µM was 5.89%.

For the molecule `COCCCS(=O)(=O)N(Cc1cccc(C)c1)Cc1ccccn1`, the cytotoxicity at 10 µM came out at 2.47%.

In the case of `O=C(NCCCN1CCc2ccccc2C1)c1cccnc1O`, the cytotoxicity at 10 µM is -3.49%.

As for `Fc1cc(Cl)cnc1N1CCCC(c2nccn2Cc2ccncc2)C1` (configuration not stated), the cytotoxicity at 10 µM was -2%.

On to `FC(F)(F)c1ccc(-c2n[nH]c3c2CN(CC2CCOC2)CC3)cc1` (configuration not stated), for which the cytotoxicity at 10 µM is -52.1%.

For the molecule `O=C(NCCNc1ccc(C(F)(F)F)cn1)c1ccc(Cl)cc1F`, the cytotoxicity at 10 µM is -1.99%.

On to `CC(C)c1cc(NC(=O)CN2CCc3ccccc3C2)on1`, for which the cytotoxicity at 10 µM was -4.89%.

For `CN1CCN(Cc2ccccc2CNC(=O)c2ccc(Br)cc2F)CC1`, the cytotoxicity at 10 µM was determined as 4.65%.

Take `CC(C)CN1CC[C@@H]2[C@@H]1CCN2C(=O)N1CCCC1`: the cytotoxicity at 10 µM is -1%.

For the molecule `O=C1[C@H]2CN(Cc3ccoc3)C[C@H]2CN1Cc1cccnc1`, the cytotoxicity at 10 µM was -76.5%.

For the molecule `N#CCCn1cnc2c(Br)cc(Br)cc2c1=O`, the cytotoxicity at 10 µM was -5.35%.

As for `COc1ccc(NC(=O)N2CCC3(CC2)NC(=O)CC3C(=O)O)c(C)c1` (configuration not stated), the cytotoxicity at 10 µM is -7.34%.

With `COc1ccc(Cn2c(=O)n(C)c(=O)c3sccc32)cc1`, the cytotoxicity at 10 µM amounted to 24.2%.

For the molecule `Cc1cnn(CC2CCCN2CC(=O)NC2CCN(C3CC3)CC2)c1` (configuration not stated), the cytotoxicity at 10 µM was found to be 0.109%.

On to `Cc1nc(CNC2(C(=O)OC(C)(C)C)CCCC2)oc1C`, for which the cytotoxicity at 10 µM is -0.457%.

Take `CN(C)c1ncc(-c2cc(C(=O)NCCO)n(CC3CC3)c2)cn1`: the cytotoxicity at 10 µM is -3.53%.

Consider `CC(=O)N1CCCC2(CCN(Cc3ccc(Cl)c(C(F)(F)F)c3)C2)C1` (configuration not stated), for which the cytotoxicity at 10 µM came out at 11.9%.

Turning to `CCOCC1c2c(ncn2C)CCN1C(=O)c1cnc(C)cn1` (configuration not stated), the cytotoxicity at 10 µM was -108%.

As to `Cc1ccc(OCC2CCCN(Cc3ccc(CO)o3)C2)cc1` (configuration not stated), the cytotoxicity at 10 µM is 5.66%.

Take `N#CC1COCCN1S(=O)(=O)c1ccc(F)c(Br)c1` (configuration not stated): the cytotoxicity at 10 µM came out at 4.43%.

In the case of `Cn1ncc2c(=O)[nH]c(CN3CCc4ccccc4C3)nc21`, the cytotoxicity at 10 µM is -2.72%.

Turning to `CC(=O)N1CCC2(CCCN(C(=O)c3ccc(Cl)c(C(F)(F)F)c3)C2)C1` (configuration not stated), the cytotoxicity at 10 µM is -81.8%.

As for `CC[C@H](CO)NC(=O)c1coc(COc2cccc(F)c2F)n1`, the cytotoxicity at 10 µM is 3.08%.

For the molecule `Cn1cc2ncn(CCC3CCN(Cc4ccccc4)C3)c(=O)c2n1` (configuration not stated), the cytotoxicity at 10 µM is 1.28%.
